# Active and inactive are the calls of the source. The rule behind the calls is not given here.
# Experiments:
# Mus musculus [1] = test: Antinociceptive activity in sc dosed male white mouse by hot plate test; format: functional
# Mus musculus [2] = test: Antinociceptive activity in sc dosed male white mouse by Nilsen test; format: functional
# Mus musculus [3] = test: Toxicity in male white mouse assessed as induction of convulsions at 100 mg/kg, sc; format: organism-based; set-up: dose 100 mg/kg, route subcutaneous; details: in vivo
# Mus musculus [4] = test: Antinociceptive activity in male white mouse at 100 mg/kg, sc by hot plate test; format: functional, organism-based; set-up: dose 100 mg/kg
# Summary of the method: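 Hot-plate antinociception test in male white mice, run by the standard method, with the compound given subcutaneously. Room temperature was held at 23 °C during testing.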
# [5] = Toxicity in sc dosed male white mouse; format: organism-based; details: in vivo
# Summary of the method: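 LD50 determined in the same male white mouse strain, with the same vehicle and subcutaneous route as the antinociceptive tests. Room temperature was 23 °C. 95% confidence limits were obtained by probit analysis.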
# Mus musculus [6] = test: Antinociceptive activity in male white mouse at 100 mg/kg, sc by Nilsen test; format: functional, organism-based; set-up: dose 100 mg/kg
# Mus musculus [7] = test: Antinociceptive activity in male white mouse at 20 mg/kg, sc by Nilsen test; format: functional, organism-based; set-up: dose 20 mg/kg
# Mus musculus [8] = test: Toxicity in male white mouse assessed as induction of convulsions at 50 mg/kg, sc; format: organism-based; set-up: dose 50 mg/kg, route subcutaneous; details: in vivo
# Mus musculus [9] = test: Toxicity in male white mouse assessed as induction of convulsions<40 mg/kg, sc; format: organism-based; details: in vivo
SMILES,ED50 (Mus musculus [1]) [mg/kg],ED50 (Mus musculus [2]) [mg/kg],LD50 [5] [mg/kg],also measured
CCCCCc1cc(O)c2c(c1)OC(C)(C)C1CC=C(CO)CC21 (centres undefined),1.9,5.4,–,–
CC(C)[C@]12CC(=O)[C@@H](C)[C@H]1C2,–,–,442,Activity (Mus musculus [3]): Toxic; Activity (Mus musculus [4]): Active; Activity (Mus musculus [6]): Active
CC1C(=O)C[C@]2(C(C)C)C[C@H]12 (mixture of isomers),16.7,–,134,–
CN1CC[C@]23c4c5ccc(O)c4O[C@H]2[C@@H](O)C=C[C@H]3[C@H]1C5.CN1CC[C@]23c4c5ccc(O)c4O[C@H]2[C@@H](O)C=C[C@H]3[C@H]1C5.O=S(=O)(O)O,1.2,0.8,–,–
CCCCCc1cc(O)c2c(c1)OC(C)(C)[C@@H]1CCC(C)=C[C@@H]21 [DRONABINOL],9.6,–,–,–
CCCCCc1cc(O)c2c(c1)OC(C)(C)[C@@H]1CC=C(C)CC21 (some centres undefined),8.8,–,–,Activity (Mus musculus [7]): inactive
CCC(=O)C(CC(C)N(C)C)(c1ccccc1)c1ccccc1 (racemic) [METHADONE],0.8,–,44,–
COc1ccc2c3c1O[C@H]1[C@@H](O)C=C[C@H]4[C@@H](C2)N(C)CC[C@@]341.Cl,7.5,4.5,270,–
CC(C)[C@]12C[C@@H](O)[C@H](C)[C@H]1C2,33.3,–,–,–
CC(C)[C@]12CC(=O)[C@H](C)[C@H]1C2,6.5,14.1,87.5,Activity (Mus musculus [8]): Toxic; Activity (Mus musculus [9]): Non-toxic
